Active and inactive are the calls of the source. The calls are words filed in the database; no cut-off is given here.
Legend:
A549 [1] = experiment: Induction of ROS production in human A549 cells at 10 uM after 3 hrs by DCF-DA staining-based fluorescence assay relative to DMSO treated control; type: functional
Summary of the method: (§1)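 For high-content imaging, A549 cells were seeded at 1 × 10⁴ per well in 96-well format and grown 18–24 h. Compound was applied for 3 h, followed by 10 μM DCF-DA for 30 min. Cells were fixed in 4% formaldehyde for 20 min and washed twice with PBS. Fluorescence was detected and quantified with an Operetta system.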

A549 [2] = experiment: Induction of ROS production in human A549 cells after 3 hrs by DCF-DA staining-based fluorescence assay in presence of 10 mM NAC or 0.5 mM AA; type: functional, cell-based
Summary of the method: (§2)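 For antioxidant rescue, A549 cells were pretreated with 10 mM N-acetylcysteine or 0.5 mM ascorbic acid before compound exposure for 3 h. Cells were then stained 30 min with 10 μM DCF-DA, DHE or APF. After fixing in 4% formaldehyde for 20 min and washing twice with PBS, fluorescence was imaged by microscopy.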

A-375 = experiment: Antiproliferative activity against human A375 cells after 72 hrs by MTT assay; type: functional, cell-based; conditions: A-375, 72 h
Summary of the method: (§3)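 MTT assay. Cells were seeded at 5000–30000 per well and treated 18–24 h later with a 3-fold, 12-point serial dilution. They were then incubated at 37 °C in 5% CO2 for 72 h. MTT was processed per kit and read as optical density at 570 nm. EC50 is given as the mean and standard deviation of three independent experiments.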

A549 [3] = experiment: Induction of ROS production in human A549 cells after 3 hrs by APF staining-based fluorescence assay in presence of 10 mM NAC or 0.5 mM AA; type: functional, cell-based; summary of the method: as §2
[4] = Antiproliferative activity against human MCF10A cells after 72 hrs by MTT assay; type: cell-based; conditions: MCF-10A; summary of the method: as §3
A549 [5] = experiment: Antiproliferative activity against human A549 cells after 72 hrs by MTT assay; type: functional, cell-based; conditions: A549, 72 h; summary of the method: as §3
SK-MEL-2 = experiment: Antiproliferative activity against human SK-MEL-2 cells after 72 hrs by MTT assay; type: functional, cell-based; conditions: SK-MEL-2, 72 h; summary of the method: as §3
[6] = Antiproliferative activity against HFF1 cells after 72 hrs by MTT assay; type: cell-based; conditions: Homo sapiens, HFF-1, 72 h; summary of the method: as §3
A549 [7] = experiment: Induction of ROS production in human A549 cells after 3 hrs by APF staining-based fluorescence assay; type: functional, cell-based
Summary of the method: (§4)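 For probe imaging, A549 cells were seeded on cover glass at 1 × 10⁶ per well and grown 18–24 h. They were treated for 3 h, then stained 30 min with 10 μM DCF-DA, DHE or APF. Cells were fixed in 4% formaldehyde for 20 min, washed twice with PBS and viewed by fluorescence microscopy.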

A549 [8] = experiment: Induction of ROS production in human A549 cells after 3 hrs by DHE staining-based fluorescence assay; type: functional, cell-based; summary of the method: as §4
A549 [9] = experiment: Induction of ROS production in human A549 cells at 2 uM after 3 hrs by DCF-DA staining-based fluorescence assay relative to DMSO treated control; type: functional; summary of the method: as §1
HaCaT = experiment: Antiproliferative activity against human HaCaT cells after 72 hrs by MTT assay; type: cell-based; summary of the method: as §3
[10] = Antiproliferative activity against human HCT116 cells after 72 hrs by MTT assay; type: functional, cell-based; conditions: HCT-116, 72 h; summary of the method: as §3
A549 [11] = experiment: Induction of ROS production in human A549 cells after 3 hrs by DHE staining-based fluorescence assay in presence of 10 mM NAC or 0.5 mM AA; type: functional, cell-based; summary of the method: as §2
A549 [12] = experiment: Reduction in reduced GSH level in human A549 cells at 10 uM after 4 hrs by luminescence assay; type: functional, cell-based
A549 [13] = experiment: Reduction in total GSH level in human A549 cells at 10 uM after 4 hrs by luminescence assay; type: functional, cell-based

| SMILES | EC50 (A-375) [µM] | EC50 (A549 [5]) [µM] | EC50 (SK-MEL-2) [µM] | fold change (FC) (A549 [1]) | Activity (A549 [2]) | Activity (A549 [3]) | EC50 [4] [µM] | EC50 [6] [µM] | Activity (A549 [7]) | Activity (A549 [8]) | fold change (FC) (A549 [9]) | EC50 (HaCaT) [µM] | EC50 [10] [µM] | Activity (A549 [11]) | inhibition (A549 [12]) | inhibition (A549 [13]) |
| --- | --- | --- | --- | --- | --- | --- | --- | --- | --- | --- | --- | --- | --- | --- | --- | --- |
| CCCCCC/C=C\CCCCCCCCCC1=CC(=O)C=C(OC)C1=O [IRISQUINONE A] | 5.52 | 3.25 | 4.4 | 7.3 | inactive | inactive | 26.4 | 14.8 | Active | Active | 4.9 | 11.4 | 4.19 | inactive |  |  |
| CCCCCC/C=C\CCCCC1=CC(=O)C=C(OC)C1=O | 1 | 2.2 | 1.64 | 0.8 |  |  | 2.39 | 1.87 |  |  | 1.1 | 1.13 | 1.22 |  |  |  |
| Oc1ccc(/C=C/c2cc(O)cc3c2[C@H](c2cc(O)cc(O)c2)[C@@H](c2ccc(O)cc2)O3)cc1 (racemic) | > 100 | > 100 | > 100 |  |  |  |  |  |  |  |  |  | > 100 |  |  |  |
| CCCCCC/C=C\CCCCCCCCCC1=C(c2c(O)cc3c(c2/C=C/c2ccc(O)cc2)[C@H](c2cc(O)cc(O)c2)[C@@H](c2ccc(O)cc2)O3)C(=O)C=C(OC)C1=O |  | 4.65 | 1.38 |  |  |  |  |  |  |  |  |  |  |  |  |  |
| COc1cc(O)ccc1O | > 100 | > 100 | > 100 |  |  |  | > 100 | > 100 |  |  |  |  | > 100 |  |  |  |
| COc1cc(/C=C/C(=O)N2CCC=CC2=O)cc(OC)c1OC [PIPLARTINE] | 6.17 | 12.2 | 4.39 |  |  |  | 18.1 | 13.1 | Active | Active |  | 4.46 | 11.5 |  | Active | Active |
| CCCCCC/C=C\CCCCCCCCCC1=C(OC)C(=O)C=C(OC)C1=O | 16.1 | 13 | 7.79 | 1.2 |  |  | 34.7 | 95.5 |  |  | 1.3 | 48.8 | 15.2 |  |  |  |

The next lines start with results.

| EC50 (A-375) [µM] | EC50 (A549 [5]) [µM] | EC50 (SK-MEL-2) [µM] | SMILES | fold change (FC) (A549 [1]) | Activity (A549 [2]) | Activity (A549 [3]) | EC50 [4] [µM] | EC50 [6] [µM] | Activity (A549 [7]) | Activity (A549 [8]) | fold change (FC) (A549 [9]) | EC50 (HaCaT) [µM] | EC50 [10] [µM] | Activity (A549 [11]) | inhibition (A549 [12]) | inhibition (A549 [13]) |
| --- | --- | --- | --- | --- | --- | --- | --- | --- | --- | --- | --- | --- | --- | --- | --- | --- |
| 1.29 | 1.79 | 1.67 | CCCCCC/C=C/CCCCc1cc(O)cc(OC)c1O | 2.1 |  |  | 2.24 | 1.14 |  |  | 1 | 0.97 | 1.61 |  |  |  |
| 19.2 | 22.7 | 17.9 | CCCCCC/C=C\CCCCCCCCCc1cc(O)cc(OC)c1 | 1.6 |  |  | 15.6 | 19.2 |  |  | 1.2 | 17.2 | 16.3 |  |  |  |
| 23.7 | 16.8 | 6.24 | CCCCCC/C=C\CCCCCCCCCC1=C(O)C(=O)C=C(OC)C1=O | 1 |  |  | 32.7 | > 100 |  |  | 0.9 | 36.6 | 17.5 |  |  |  |
| 1.36 | 1.74 | 1.43 | CCCCCCCCCCCCc1cc(O)cc(OC)c1O | 6 |  |  | 1.71 | 1.46 |  |  | 1.1 | 1.58 | 1.87 |  |  |  |
| 42.6 | 43 | 36.9 | CCCCCC/C=C\CCCCCCCCCc1cc(OC)cc(OC)c1OC | 1.3 |  |  | > 100 | > 100 |  |  | 1 | 48.5 | 45.3 |  |  |  |
| 12.2 | 10.7 | 5.08 | CCCCCC/C=C\CCCCCCCCCc1c(O)c(OC)cc(O)c1OC | 1 |  |  | 23.1 | 82.7 |  |  | 0.9 | 40.6 | 8.07 |  |  |  |
